Measurements pooled from the literature.
Each line is one published result; the experiments were not run side by side.
Target: Phosphatidylinositol 4-phosphate 3-kinase C2 domain-containing subunit alpha (PIK3C2A, Homo sapiens, UniProt O00443)
Mode: inhibitor

COc1cc(Cl)c(C(=O)N[C@@H](CN[C@H]2CC[C@@H](N)CC2)Cc2ccc(C#N)cc2)cc1-c1ccc(CN[C@H](C)c2ccc(C)cc2)o1
remaining activity (enzyme activity; 1 µM): 93%

Cc1cnc(NC2CCOCC2)nc1-n1cnc(C(=O)NC(CN)c2cc(F)cc(Cl)c2)c1 (stereo not drawn)
remaining activity (enzyme activity, radiometric; 1 µM): 100%

C=CC(=O)Nc1cc(Nc2nccc(Nc3cc(Cl)c(F)cc3C(C)(C)O)n2)c(OC)cc1N1CC[C@@H](N(C)C)C1
inhibition (enzyme activity; 1 µM): -2%

Cc1cc(NC(=O)c2cccc3cc(-c4cccc5[nH]nc(N)c45)ccc23)ccc1F
activity vs control (enzyme activity; 0.1 µM): 108%

CC(C)CCn1c(SCC(=O)Nc2ccccc2C(F)(F)F)nc2nccnc2c1=O
inhibition (enzyme activity; 10 µM): 84%

CN1CC(Oc2cnc(C#N)cc2-c2ccn3nc(NC(=O)C4CC4)cc3c2)C1
inhibition (enzyme activity; 1 µM): -4%

Cc1ccc(NC(=O)c2ccc(C)c(C(F)(F)F)c2)cc1C#Cc1nn(C2CCC(O)CC2)c2ncnc(N)c12 (stereo not drawn)
remaining signal (cell-free assay; 10 µM): 92%

O=C(CSc1nc2nccnc2c(=O)n1CCc1ccccc1)Nc1ccccc1
inhibition (enzyme activity; 10 µM): 93%

Cc1ccc(C(=O)NCc2ccsc2)cc1C#Cc1cn(C(C)C)c2ncnc(N)c12
activity vs control (enzyme activity; 1 µM): 98%
